Source: ChEMBL document CHEMBL2021780, “Antineoplastic agents. 548. Synthesis of iodo- and diiodocombstatin phosphate prodrugs” (J Nat Prod, 2012)
pIC50: −log10 of the molar value. In brackets after ≈: the same amount, converted by molar mass. Activity calls are given as the source filed them. The calls are words filed in the database; no cut-off is given here.

How the values were obtained:
[1] = tested on: P388; test: Growth inhibition of mouse P388 cells after 48 hrs by Z1 Beckman/Coulter particle counter analysis; type: functional; conditions: P388, 48 h, read-out: ED50 (the source's name)
Method in brief: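 Mouse P388 leukemia cells were incubated 24 h in 10% horse serum/Fisher medium, then exposed 48 h to serial compound dilutions. ED50 was calculated from cell counts on a Coulter Z1 particle counter.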

[2] = tested on: BXPC-3; test: Growth inhibition of human BxPC3 cells after 48 hrs by sulforhodamine B assay; type: functional; conditions: BXPC-3, 48 h
Method in brief: (§1)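 NCI sulforhodamine B assay. Cells were seeded in 5% FBS/RPMI-1640 and incubated 24 h. Serial compound dilutions were then added for 48 h. Cells were fixed with trichloroacetic acid, stained with SRB and read by microplate reader. GI50 is the concentration giving 50% reduction in net protein increase, calculated from optical density data.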

[3] = tested on: MCF7; test: Growth inhibition of human MCF7 cells after 48 hrs by sulforhodamine B assay; type: functional; conditions: MCF7, 48 h; method in brief: as §1
[4] = tested on: SF-268; test: Growth inhibition of human SF268 cells after 48 hrs by sulforhodamine B assay; type: functional; conditions: SF-268, 48 h; method in brief: as §1
[5] = tested on: NCI-H460; test: Growth inhibition of human NCI-H460 cells after 48 hrs by sulforhodamine B assay; type: functional; conditions: NCI-H460, 48 h; method in brief: as §1
[6] = tested on: KM-20L2; test: Growth inhibition of human KM20L2 cells after 48 hrs by sulforhodamine B assay; type: functional; conditions: KM-20L2, 48 h; method in brief: as §1
[7] = tested on: DU-145; test: Growth inhibition of human DU145 cells after 48 hrs by sulforhodamine B assay; type: functional; conditions: DU-145, 48 h; method in brief: as §1
[8] = Growth inhibition of human KAT4 cells after 48 hrs by sulforhodamine B assay; type: functional; conditions: KAT-4, 48 h
[9] = tested on: SW-1736; test: Growth inhibition of human SW1736 cells after 48 hrs by sulforhodamine B assay; type: functional; conditions: SW-1736, 48 h
[10] = tested on: HUVEC; test: Antiangiogenic activity in HUVEC assessed as cell growth inhibition after 48 hrs by sulforhodamine B assay; type: functional, cell-based; conditions: Homo sapiens
Method in brief: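 HUVECs were grown in EGM-2 medium and tested with the standard SRB growth assay following NCI Developmental Therapeutics Program Matrigel antiangiogenesis protocols. IC50 (concentration causing 50% inhibition) was calculated from plotted data.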

[11] = tested on: HUVEC; test: Antiangiogenic activity in HUVEC assessed as reduction of cord length at 0.01 ug/ml after 24 hrs by matrigel assay relative to control; type: functional
Method in brief: (§2)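 Commercial HUVECs grown in EGM-2 were seeded at 2 × 10⁵ cells/mL onto Matrigel, which had been polymerized 15 min at rt and then 30 min at 37 °C, per NCI DTP protocol. Compound was added and cells were incubated 24 h, then imaged by inverted microscopy. Cord length and junction number were scored against untreated control on a scale from − (none) to +++ (same as control), with ++ = 50% of control.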

[12] = tested on: HUVEC; test: Antiangiogenic activity in HUVEC assessed as reduction of cord length at 0.001 ug/ml after 24 hrs by matrigel assay relative to control; type: functional; conditions: Homo sapiens; method in brief: as §2
[13] = tested on: HUVEC; test: Antiangiogenic activity in HUVEC assessed as reduction of cord length at 0.0001 ug/ml after 24 hrs by matrigel assay relative to control; type: functional, Homo sapiens; set-up: scale not given: the % may be the effect or the level left
Method in brief: (§3)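 Matrigel was polymerised in wells (15 min rt, then 30 min 37 °C). HUVECs (2 × 10⁵ cells/mL) were added with compound and incubated 24 h, then imaged by inverted microscope. Cord length and junction number were scored semi-quantitatively versus untreated control (− none to +++ same as control).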

[14] = tested on: HUVEC; test: Antiangiogenic activity in HUVEC assessed as reduction of number of junctions at 0.01 ug/ml after 24 hrs by matrigel assay relative to control; type: functional; method in brief: as §2
[15] = tested on: HUVEC; test: Antiangiogenic activity in HUVEC assessed as reduction of number of junctions at 0.001 ug/ml after 24 hrs by matrigel assay relative to control; type: functional; conditions: Homo sapiens; method in brief: as §2
[16] = tested on: HUVEC; test: Antiangiogenic activity in HUVEC assessed as reduction of number of junctions at 0.0001 ug/ml after 24 hrs by matrigel assay relative to control; type: functional, Homo sapiens; set-up: scale not given: the % may be the effect or the level left; method in brief: as §3
[17] = tested on: HUVEC; test: Antiangiogenic activity in HUVEC assessed as cell growth at 0.01 ug/ml after 24 hrs by sulforhodamine B assay relative to control; type: functional, Homo sapiens
[18] = tested on: HUVEC; test: Antiangiogenic activity in HUVEC assessed as cell growth at 0.001 ug/ml after 24 hrs by sulforhodamine B assay relative to control; type: functional, Homo sapiens; conditions: Homo sapiens, HUVEC, 24 h; read-out: Activity
[19] = tested on: HUVEC; test: Antiangiogenic activity in HUVEC assessed as cell growth at 0.0001 ug/ml after 24 hrs by sulforhodamine B assay relative to control; type: functional, Homo sapiens; conditions: Homo sapiens, HUVEC, 24 h; read-out: Activity
[20] = tested on: HUVEC; test: Antiangiogenic activity in HUVEC assessed as cell growth at 0.00001 ug/ml after 24 hrs by sulforhodamine B assay relative to control; type: functional; conditions: Homo sapiens, read-out: Activity
[21] = Inhibition of purified tubulin assembly after 20 mins
Method in brief: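 Purified tubulin at 10 μM in 0.8 M monosodium glutamate (pH 6.6), 0.4 mM GTP and 4% (v/v) DMSO, with varying compound concentrations. Extent of assembly was measured after 20 min at 30 °C.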

[22] = Displacement of [3H]colchicine from tubulin at 1 uM after 10 mins
Method in brief: (§4)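 [³H]colchicine binding: 1.0 μM tubulin with 5.0 μM [³H]colchicine and compound, incubated 10 min at 37 °C. The tubulin–colchicine complex was separated from unbound label by retention on DEAE-cellulose filters. Result is inhibition of radiolabel binding.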

[23] = Displacement of [3H]colchicine from tubulin at 10 uM after 10 mins; method in brief: as §4
[24] = tested on: Micrococcus luteus; test: Antibacterial activity against Micrococcus luteus Presque Isle 456 by broth microdilution method; type: functional
Method in brief: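 Broth microdilution per NCCLS bacterial (M7-A5) and yeast standards. Compounds were reconstituted in sterile DMSO and diluted in the appropriate medium just before testing. MIC is the lowest concentration giving complete inhibition of visible growth (optically clear). Assays were repeated on separate days.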

[25] = tested on: Cryptococcus neoformans; test: Antifungal activity against Cryptococcus neoformans ATCC 90112 by broth microdilution method
[26] = tested on: HUVEC; test: Antiangiogenic activity in HUVEC assessed as reduction of cord length at 0.00001 ug/ml after 24 hrs by matrigel assay relative to control; type: functional, cell-based; conditions: Homo sapiens; method in brief: as §2
[27] = tested on: HUVEC; test: Antiangiogenic activity in HUVEC assessed as reduction of cord length at 0.1 ug/ml after 24 hrs by matrigel assay relative to control; type: functional, cell-based; conditions: Homo sapiens; method in brief: as §2
[28] = tested on: HUVEC; test: Antiangiogenic activity in HUVEC assessed as reduction of number of junctions at 0.00001 ug/ml after 24 hrs by matrigel assay relative to control; type: functional, cell-based; conditions: Homo sapiens; method in brief: as §2
[29] = tested on: HUVEC; test: Antiangiogenic activity in HUVEC assessed as reduction of number of junctions at 0.1 ug/ml after 24 hrs by matrigel assay relative to control; type: functional, cell-based; conditions: Homo sapiens; method in brief: as §2
[30] = Solubility of the compound in water; type: physicochemical; conditions: buffer
Method in brief: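 Solubility expressed as amount dissolving in 1 mL H₂O at 25 °C.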

[31] = tested on: SK-N-SH; test: Growth inhibition of human SK-N-SH cells after 48 hrs by sulforhodamine B assay; type: functional; method in brief: as §1
[32] = tested on: SK-N-AS; test: Growth inhibition of human SK-N-AS cells after 48 hrs by sulforhodamine B assay; type: functional; method in brief: as §1
[33] = tested on: IMR-32; test: Growth inhibition of human IMR32 cells after 48 hrs by sulforhodamine B assay; type: functional; conditions: IMR-32, 48 h; method in brief: as §1
[34] = tested on: HUVEC; test: Antiangiogenic activity in HUVEC assessed as cell growth at 0.1 ug/ml after 24 hrs by sulforhodamine B assay relative to control; type: functional, Homo sapiens
[35] = tested on: Neisseria gonorrhoeae; test: Antibacterial activity against Neisseria gonorrhoeae ATCC 49226 by broth microdilution method; type: functional
Method in brief: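 Broth microdilution followed NCCLS standard methods. Compounds were reconstituted in sterile DMSO and diluted in the appropriate medium immediately before testing. MIC was taken as the lowest concentration giving no visible growth (optically clear). Assays were repeated on separate days.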

Compound	EC50 [1] [ng/mL]	GI50 [2] [ng/mL]	GI50 [3] [ng/mL]	GI50 [4] [ng/mL]	GI50 [5] [ng/mL]	GI50 [7] [ng/mL]	GI50 [8] [ng/mL]	GI50 [9] [ng/mL]	IC50 [10] [ng/mL]	Activity ([11]; Homo sapiens)	Activity [12]	Activity ([14]; Homo sapiens)	Activity [15]	growth at 0.001 µg/mL [18] [%]	growth at 0.0001 µg/mL [19] [%]	other results
COc1ccc(/C=C\c2cc(I)c(OC)c(OC)c2)cc1O [IODOCOMBSTATIN]	2 (≈ 4.85 nM)	48 (≈ 116 nM)	0.22 (≈ 0.534 nM)	0.18 (≈ 0.437 nM)	0.29 (≈ 0.704 nM)	0.18 (≈ 0.437 nM)	89 (≈ 216 nM)	2200 (≈ 5340 nM)	0.04 (≈ 0.097 nM)	Active	Active	Active	Active	14	18	GI50 [6]: 328 ng/mL (≈ 796 nM); Activity [13]: 75%; Activity [16]: 75%; growth at 0.01 µg/mL ([17]; Homo sapiens, HUVEC, 24 h, read-out: Activity): 14%; growth at 10 pg/mL [20]: 90%; pIC50 [21]: 5.60; inhibition [22]: 78%; inhibition [23]: 100%; MIC [24]: 2000 ng/mL (≈ 4850 nM); MIC [25]: 64000 ng/mL (≈ 155000 nM)
COc1ccc(/C=C\c2cc(I)c(OC)c(OC)c2)cc1OP(=O)(O)O										Active	Active	Active	Active			Activity ([13]; Homo sapiens): inactive; Activity [26]: inactive; Activity [27]: Active; Activity ([16]; Homo sapiens): inactive; Activity [28]: inactive; Activity [29]: Active
COc1ccc(/C=C\c2cc(I)c(OC)c(I)c2)cc1OP(=O)([O-])[O-].[K+].[K+]	3.4	440	50	53	46	28	380	> 10000	4.9					88	96	solubility [30]: 22 mg/mL; GI50 [31]: 7.5 ng/mL; GI50 [32]: 2 ng/mL; GI50 [33]: 81 ng/mL; Activity [11]: 75%; Activity [14]: 75%; Activity [17]: 33%; Activity [34]: 15%; MIC [35]: < 500 ng/mL
